From ChEMBL document CHEMBL1909573, “Synthesis and biological evaluation of (2,5-dihydro-1H-pyrrol-1-yl)-2H-chromen-2-ones as free radical scavengers” (Eur J Med Chem, 2011)
Active and inactive are the calls of the source. The calls are words filed in the database; no cut-off is given here.

Experiments:
[1] = test system: Radical scavenging activity; experiment: Antioxidant activity assessed as reduction in DPPH free radical at 50 uM after 60 mins; format: functional
Method in brief: (§1)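 Compound solutions in ethanol were mixed with an equal volume of DPPH in absolute ethanol, giving compound concentrations of 50 and 100. Ethanol served as the control. Absorbance at 517 nm was read after 20 and 60 min at room temperature. Each run was done at least in triplicate, with the SD of absorbance under 10% of the mean.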

[2] = test system: Radical scavenging activity; experiment: Antioxidant activity assessed as DPPH free radical scavenging activity at 100 uM; format: functional; method in brief: as §1
[3] = Antioxidant activity assessed as inhibition of superoxide anion radical production at 100 uM after 2 mins by nitroblue tetrazolium method; format: functional
Method in brief: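 This was a nitroblue tetrazolium assay. The mixture held […] in 19 mM phosphate buffer, pH 7.4. Compounds were preincubated 2 min before NADH was added. After 2 min at room temperature, absorbance at 560 nm was read against a PMS-containing blank. Runs were done at least in triplicate.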

[4] = test system: Radical scavenging activity; experiment: Antioxidant activity assessed as DPPH free radical scavenging activity at 100 uM after 60 mins; format: functional; method in brief: as §1
[5] = Antioxidant activity assessed as hydroxyl radical scavenging activity at 100 uM after 30 mins; format: functional
[6] = test system: Radical scavenging activity; experiment: Antioxidant activity assessed as DPPH free radical scavenging activity at 100 uM after 20 mins; format: functional; method in brief: as §1
[7] = test system: Radical scavenging activity; experiment: Antioxidant activity assessed as reduction in DPPH stable free radical at 50 uM after 20 mins; format: functional; method in brief: as §1
[8] = Antioxidant activity assessed as inhibition of AAPH-induced lipid peroxidation at 100 uM; format: functional
Glycine max = experiment: Inhibition of soybean lipoxygenase assessed as conversion of sodium linoleate to 13-hydroperoxylinoleic acid at 100 uM
Method in brief: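 Soybean lipoxygenase was measured by UV absorbance. Runs were done at least in triplicate, with the SD of absorbance under 10% of the mean.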

inhibition (Glycine max) [%] | SMILES | Activity [1] | Activity [2] | inhibition [3] | Activity [4] [%] | inhibition [5] [%] | Activity [6] [%] | Activity [7] | inhibition [8] [%]
28 | Cc1cc(=O)oc2cc(N3CC=CC3)ccc12 | inactive |  | inactive | 20 | 85 | 5 | inactive | 87
15 | O=c1ccc2ccccc2o1 |  | Dose-dependent effect |  | 21 | 78 | 5 |  | 
55.5 | Cc1ccc2oc(=O)ccc2c1-n1cccc1 | inactive | Dose-dependent effect | inactive | 7 | 91 | 7 | inactive | 71
60 | Cc1cc2oc(=O)ccc2cc1N1CC=CC1 | inactive | Dose-dependent effect | inactive | 10 | 77 | 9 | inactive | 91
12 | Cc1cc(=O)oc2cc(-n3cccc3)ccc12 | inactive | Dose-dependent effect | inactive | 14 | 9 | 14 | inactive | 46
84 | CC(Cc1ccc(O)c(O)c1)C(C)Cc1ccc(O)c(O)c1 (stereo not drawn) |  | Dose-dependent effect |  | 83 |  | 81 |  | 
52.5 | Cc1cc2ccc(=O)oc2cc1N1CC=CC1 | inactive | Dose-dependent effect | inactive | 7 | 41 | 5 | inactive | 24
89 | Cc1ccc2ccc(=O)oc2c1 |  | Dose-dependent effect |  | 2 | 44 | 2 |  | 

Continued, molecule first:

SMILES | inhibition (Glycine max) [%] | Activity [1] | Activity [2] | inhibition [3] | Activity [4] [%] | inhibition [5] [%] | Activity [6] [%] | Activity [7] | inhibition [8] [%]
Cc1cc2ccc(=O)oc2cc1-n1cccc1 |  | inactive | Dose-dependent effect | inactive | 13 | 88 | 13 | inactive | 
Cc1cc2oc(=O)ccc2cc1-n1cccc1 |  | inactive | Dose-dependent effect | inactive | 14 |  | 14 | inactive | 
Cc1ccc2oc(=O)ccc2c1N1CC=CC1 |  | inactive | Dose-dependent effect | inactive | 5 |  | 5 | inactive | 57
O=c1ccc2cc(N3CC=CC3)ccc2o1 |  | inactive |  | inactive | 71 | 90 | 49 | inactive | 86
O=c1ccc2cc(-n3cccc3)ccc2o1 |  | inactive | Dose-dependent effect | inactive | 19 |  | 18 | inactive | 1
O=c1cc(N2CC=CC2)c2ccccc2o1 | 43 | inactive |  | inactive | 27 | 83 | 8 | inactive | 100
Cc1c(C)c2c(c(C)c1O)CCC(C)(C(=O)O)O2 (stereo not drawn) |  |  | Dose-dependent effect |  |  | 63 |  |  | 73
